This note sets out measurements from ChEMBL document CHEMBL4602721, “Discovery of Potent Inhibitors against P-Glycoprotein-Mediated Multidrug Resistance Aided by Late-Stage Functionalization of a 2-(4-(Pyridin-2-yl)phenoxy)pyridine Analogue” (J Med Chem, 2020).

Data set [1] deals with T1, ATP-dependent translocase ABCB1 (Homo sapiens, UniProt P08183). In words: Reversal of Pgp-mediated DOX resistance in human SW620/AD300 cells assessed as potentiation of DOX-induced cytotoxicity by measuring change in DOX IC50 at 1 uM incubated for 48 hrs by SRB assay relative to DOX alone. It is filed as cell-based. As to conditions: sw620/ad300, 48 h.
In data set [2] the target is T2, Broad substrate specificity ATP-binding cassette transporter ABCG2 (Homo sapiens, UniProt Q9UNQ0).
T2 sequence (Q9UNQ0 whole entry): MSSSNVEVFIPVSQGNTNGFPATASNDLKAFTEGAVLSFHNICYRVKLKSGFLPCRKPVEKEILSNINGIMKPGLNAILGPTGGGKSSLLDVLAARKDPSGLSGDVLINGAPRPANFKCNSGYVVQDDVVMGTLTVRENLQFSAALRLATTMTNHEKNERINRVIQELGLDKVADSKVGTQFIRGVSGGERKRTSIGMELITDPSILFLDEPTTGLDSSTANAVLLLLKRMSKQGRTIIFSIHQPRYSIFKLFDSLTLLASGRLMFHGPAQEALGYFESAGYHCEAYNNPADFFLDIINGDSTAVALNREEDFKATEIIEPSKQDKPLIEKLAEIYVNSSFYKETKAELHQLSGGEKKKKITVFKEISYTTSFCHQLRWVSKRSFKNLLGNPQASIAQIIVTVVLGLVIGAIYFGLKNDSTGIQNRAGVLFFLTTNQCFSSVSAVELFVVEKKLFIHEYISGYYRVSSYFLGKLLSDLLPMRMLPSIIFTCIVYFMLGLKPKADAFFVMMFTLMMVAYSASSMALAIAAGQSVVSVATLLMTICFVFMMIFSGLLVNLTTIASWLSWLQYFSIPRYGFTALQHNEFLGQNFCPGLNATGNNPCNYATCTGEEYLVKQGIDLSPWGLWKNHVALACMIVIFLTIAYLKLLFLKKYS
In words: Reversal of ABCG2-mediated mitoxantrone resistance in human NCI-H460/MX20 cells assessed as potentiation of mitoxantrone-induced cytotoxicity by measuring change in mitoxantrone IC50 at 5 uM incubated for 48 hrs by SRB assay relative to mitoxantrone IC50. The data set is classed as cell-based.

Data set [3] deals with T3, Multidrug resistance-associated protein 1 (Homo sapiens, UniProt P33527). In words: Reversal of ABCC1-mediated vincristine resistance in human KB-CV60 cells assessed as potentiation of vincristine-induced cytotoxicity by measuring change in vincristine IC50 at 5 uM incubated for 48 hrs by SRB assay relative to vincristine IC50. It is filed as cell-based. The gist of the method: (§1)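 ABCC1-overexpressing KB-CV60 cells: vincristine IC50 determined alone or with modulator at 2.5 or 5 μM; MK571 25 μM reference; reversal fold calculated as IC50 ratio without/with modulator.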

In data set [4] the test system is SW620/AD300. The data set is described as follows: Downregulation of ABCB1 expression in human SW620/AD300 cells at 1 to 5 uM incubated for 48 hrs by Western blot analysis. It is filed as functional, cell-based. The gist of the method:
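SW620 and SW620/AD300 cells compared for ABCB1 level; SW620/AD300 treated at 0, 1.0, 2.0 or 5.0 μM for 48 h, then ABCB1 protein assessed.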

The subject of data set [5] is SW-620. In words: Induction of Rh123 accumulation in human SW620 cells at 0.01 to 0.5 uM incubated for 4 hrs by flow cytometry. It is filed as functional, cell-based. In a few lines: (§2)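 SW620 and SW620/AD300 cells exposed to 1 μg/mL rhodamine 123 with or without modulator; intracellular Rh123 content measured; mean ± SD of three independent experiments.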
Data set [6] concerns the target T1, ATP-dependent translocase ABCB1. In words: Reversal of Pgp-mediated DOX resistance in human SW620/AD300 cells assessed as potentiation of DOX-induced cytotoxicity by measuring inhibition of cell proliferation at 1 uM incubated for 48 hrs by SRB assay (reference value: 5.3 +/- 3 %). The data set is classed as cell-based.
The nature of data set [7]: Cytotoxicity against human NCI-H460/MX20 cells assessed as effect on cell proliferation at 2.5 to 5 uM measured after 48 hrs by SRB assay. The data set is classed as cell-based.
For data set [8], the target named is T2, Broad substrate specificity ATP-binding cassette transporter ABCG2. The data set is described as follows: Reversal of ABCG2-mediated mitoxantrone resistance in human NCI-H460/MX20 cells assessed as potentiation of mitoxantrone-induced cytotoxicity by measuring change in mitoxantrone IC50 at 2.5 uM incubated for 48 hrs by SRB assay relative to mitoxantrone IC50. It is filed as cell-based.

The test system of data set [9] is K562/A02. In words: Potentiation of DOX-induced anti tumor activity against human K562/A02 cells xenografted in BALB/c mouse assessed as reduction in tumor weight at 30 mg/kg, iv administered every 2 days for 14 days measured 24 hrs post-last dose. It is filed as functional, organism-based. The gist of the method: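 K562/A02 subcutaneous xenograft mice treated 14 days with DOX with or without modulator; tumors excised and weighed at Day 14.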

In data set [10] the target is T1, ATP-dependent translocase ABCB1. The data set is described as follows: Reversal of ABCB1-mediated multidrug resistance in human SW620 cells assessed as reduction in Rh123 efflux at 0.01 to 0.5 uM incubated for 4 hrs by flow cytometry analysis. As to conditions: sw-620, 4 h. It is filed as cell-based. The gist of the method: (§3)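 Cells pre-loaded with rhodamine 123, then efflux monitored in SW620 and SW620/AD300 cells over a range of modulator levels; mean ± SD of three independent experiments.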

The nature of data set [11]: Cytotoxicity against human KB-CV60 cells assessed as effect on cell proliferation at 2.5 to 5 uM measured after 48 hrs by SRB assay. It is filed as cell-based.
For data set [12], the target named is T1, ATP-dependent translocase ABCB1. In words: Reversal of ABCB1-mediated multidrug resistance in human SW620/AD300 cells assessed as increase in Rh123 accumulation at 0.01 to 0.5 uM incubated for 4 hrs by flow cytometry. To be noted: sw620/ad300, 4 h. It is filed as cell-based. In a few lines:
as §2

Data set [13] has as its system K562/A02. In words: Potentiation of DOX-induced anti tumor activity against human K562/A02 cells xenografted in BALB/c mouse assessed as tumor size at 30 mg/kg, iv administered every 2 days for 14 days measured during compound dosing by caliper method (reference value: 610 mm3). The data set is classed as functional. In a few lines:
(§4)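 Mice bearing subcutaneous ABCB1-overexpressing K562/A02 xenografts treated with DOX alone, modulator alone, or combinations (verapamil as comparator) for 14 days; tumor volume measured every two days.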

Data set [14] deals with T3, Multidrug resistance-associated protein 1. The data set is described as follows: Reversal of ABCC1-mediated vincristine resistance in human KB-CV60 cells assessed as potentiation of vincristine-induced cytotoxicity by measuring change in vincristine IC50 at 2.5 uM incubated for 48 hrs by SRB assay relative to vincristine IC50. It is filed as cell-based. The gist of the method: as §1

The subject of data set [15] is K562/A02. The data set is described as follows: Effect on tumor size of human K562/A02 cells xenografted in BALB/c mouse at 30 mg/kg, iv administered every 2 days for 14 days measured during compound dosing by caliper method. The data set is classed as ADME, organism-based. As to conditions: in vivo. The gist of the method:
as §4

The target in data set [16] is T1, ATP-dependent translocase ABCB1. In words: Reversal of ABCB1-mediated multidrug resistance in human SW620/AD300 cells assessed as reduction in Rh123 efflux incubated for 4 hrs by flow cytometry analysis. The data set is classed as cell-based. As to conditions: sw620/ad300, 4 h. In a few lines: as §3
Data set [17] can be described thus: Cytotoxicity against human SW620/AD300 cells assessed as cell growth inhibition at 10 uM incubated for 48 hrs by SRB assay relative to control. The data set is classed as cell-based. To be noted: read-out: GI.
Data set [18] addresses T1, ATP-dependent translocase ABCB1. In words: Binding affinity to ABCB1 in human SW620/AD300 cells assessed as increase in thermal stability of ABCB1 at 20 uM incubated for 30 to 60 mins followed by heating at 40.5 to 59.5 degC by […]. It is filed as cell-based. As to conditions: sw620/ad300, 20 µM.

Active and inactive are the calls of the source. The calls are words filed in the database; no cut-off is given here.

T1 sequence (P08183 whole entry): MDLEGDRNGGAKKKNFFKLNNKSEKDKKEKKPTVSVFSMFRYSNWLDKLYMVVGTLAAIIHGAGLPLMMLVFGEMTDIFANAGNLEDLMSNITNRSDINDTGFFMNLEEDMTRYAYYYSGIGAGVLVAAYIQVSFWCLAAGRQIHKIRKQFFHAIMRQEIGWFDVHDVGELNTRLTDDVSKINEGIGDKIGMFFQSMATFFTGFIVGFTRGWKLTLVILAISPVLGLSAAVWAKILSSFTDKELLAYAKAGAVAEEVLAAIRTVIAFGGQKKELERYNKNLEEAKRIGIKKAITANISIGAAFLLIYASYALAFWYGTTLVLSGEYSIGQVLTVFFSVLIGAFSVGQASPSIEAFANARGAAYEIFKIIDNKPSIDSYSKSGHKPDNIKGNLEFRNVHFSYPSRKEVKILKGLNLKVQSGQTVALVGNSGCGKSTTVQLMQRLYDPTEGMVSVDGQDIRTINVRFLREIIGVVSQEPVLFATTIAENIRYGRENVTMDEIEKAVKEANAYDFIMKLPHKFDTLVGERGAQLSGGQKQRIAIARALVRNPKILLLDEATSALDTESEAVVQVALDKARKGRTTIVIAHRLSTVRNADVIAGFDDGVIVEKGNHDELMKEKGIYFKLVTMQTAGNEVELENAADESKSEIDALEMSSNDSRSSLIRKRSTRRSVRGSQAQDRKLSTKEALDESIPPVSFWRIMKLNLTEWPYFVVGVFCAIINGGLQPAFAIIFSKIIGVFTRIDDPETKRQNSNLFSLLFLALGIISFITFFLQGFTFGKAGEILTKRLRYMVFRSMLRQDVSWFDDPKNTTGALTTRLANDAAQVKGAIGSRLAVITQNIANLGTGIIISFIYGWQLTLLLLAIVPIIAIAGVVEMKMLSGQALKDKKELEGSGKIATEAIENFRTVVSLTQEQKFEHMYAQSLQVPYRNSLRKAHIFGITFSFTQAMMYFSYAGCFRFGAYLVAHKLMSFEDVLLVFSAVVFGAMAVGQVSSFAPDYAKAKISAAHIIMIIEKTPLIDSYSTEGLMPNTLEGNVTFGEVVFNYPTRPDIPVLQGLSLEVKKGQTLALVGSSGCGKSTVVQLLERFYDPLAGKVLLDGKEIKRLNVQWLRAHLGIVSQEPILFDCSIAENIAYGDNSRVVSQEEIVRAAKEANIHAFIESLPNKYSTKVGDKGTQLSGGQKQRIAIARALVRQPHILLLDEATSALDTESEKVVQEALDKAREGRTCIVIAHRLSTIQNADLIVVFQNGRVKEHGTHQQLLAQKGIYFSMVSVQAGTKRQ
T3 sequence (P33527 whole entry): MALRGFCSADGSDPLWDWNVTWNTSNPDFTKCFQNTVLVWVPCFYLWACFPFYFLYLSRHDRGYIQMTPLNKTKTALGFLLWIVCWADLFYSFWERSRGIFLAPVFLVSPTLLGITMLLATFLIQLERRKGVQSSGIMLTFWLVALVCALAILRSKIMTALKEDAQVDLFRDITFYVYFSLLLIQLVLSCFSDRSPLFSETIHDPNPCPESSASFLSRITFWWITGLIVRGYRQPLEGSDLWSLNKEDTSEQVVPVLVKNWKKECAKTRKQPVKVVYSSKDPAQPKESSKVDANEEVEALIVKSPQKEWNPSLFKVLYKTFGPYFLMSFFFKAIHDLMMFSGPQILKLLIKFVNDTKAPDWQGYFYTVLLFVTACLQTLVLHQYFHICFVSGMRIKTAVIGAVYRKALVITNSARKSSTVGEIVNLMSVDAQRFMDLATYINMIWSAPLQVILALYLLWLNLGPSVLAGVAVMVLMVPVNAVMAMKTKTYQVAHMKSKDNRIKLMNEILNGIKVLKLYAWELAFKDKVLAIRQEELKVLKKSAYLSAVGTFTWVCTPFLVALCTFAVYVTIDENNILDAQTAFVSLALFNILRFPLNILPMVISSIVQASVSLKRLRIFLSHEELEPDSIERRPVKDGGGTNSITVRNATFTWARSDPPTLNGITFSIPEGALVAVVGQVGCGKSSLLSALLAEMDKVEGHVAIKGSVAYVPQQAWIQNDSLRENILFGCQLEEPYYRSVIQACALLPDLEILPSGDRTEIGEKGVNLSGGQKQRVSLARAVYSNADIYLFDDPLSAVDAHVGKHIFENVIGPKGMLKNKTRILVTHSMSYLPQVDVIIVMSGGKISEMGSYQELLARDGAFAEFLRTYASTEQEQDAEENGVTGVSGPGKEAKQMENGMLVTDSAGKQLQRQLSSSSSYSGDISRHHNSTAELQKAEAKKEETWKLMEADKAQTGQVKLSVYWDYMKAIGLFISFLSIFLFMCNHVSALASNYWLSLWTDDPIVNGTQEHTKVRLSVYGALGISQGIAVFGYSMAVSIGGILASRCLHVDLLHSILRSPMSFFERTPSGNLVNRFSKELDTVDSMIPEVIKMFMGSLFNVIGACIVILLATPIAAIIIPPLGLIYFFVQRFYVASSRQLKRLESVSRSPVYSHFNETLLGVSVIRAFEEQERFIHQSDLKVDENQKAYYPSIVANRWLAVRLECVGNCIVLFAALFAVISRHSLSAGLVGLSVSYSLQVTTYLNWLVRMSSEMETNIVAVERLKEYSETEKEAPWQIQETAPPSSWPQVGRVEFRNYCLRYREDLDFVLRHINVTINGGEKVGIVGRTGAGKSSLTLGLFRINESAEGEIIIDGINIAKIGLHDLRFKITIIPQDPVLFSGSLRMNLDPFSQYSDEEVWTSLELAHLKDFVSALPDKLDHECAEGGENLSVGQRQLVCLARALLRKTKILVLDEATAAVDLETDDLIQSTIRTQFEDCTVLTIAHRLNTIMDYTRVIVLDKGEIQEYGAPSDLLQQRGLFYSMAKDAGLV

Consider `COc1cc2c(cc1OC)CN(CCc1ccc(NC(=O)/C=C/c3ccc(Oc4ccc(-c5ccccn5)c(Cl)c4)nc3)cc1)CC2`, for which the “fold change (FC)” value is 59.63 in data set [1]; 2.32 in data set [2]; 1.43 in [3]; 0.99 in data set [8]; 1.12 in data set [14]. Further, the outcome in data set [4] and in data set [5] was inactive. In addition, the inhibition at 1 µM in data set [6] was 60.3%. For the same compound, the Activity entry is listed as “Non-Toxic” in data set [7]; “Not Active” in data set [10]; “Non-Toxic” in data set [11]; “Active” in [12]; 437 mm3 in data set [13]; “Non-Toxic” in [15]. Moreover, the results for the Activity result in data set [16] and in [18] were “Dose-dependent effect” and “Active”, respectively. Also, the outcome in data set [9] was Active. For the same compound, in data set [17], the inhibition at 48 h, 10 µM stood at 9.7%.
